The target of test [1] is T1, Cathepsin K (Homo sapiens) (UniProt P43235).
T1 sequence (whole entry): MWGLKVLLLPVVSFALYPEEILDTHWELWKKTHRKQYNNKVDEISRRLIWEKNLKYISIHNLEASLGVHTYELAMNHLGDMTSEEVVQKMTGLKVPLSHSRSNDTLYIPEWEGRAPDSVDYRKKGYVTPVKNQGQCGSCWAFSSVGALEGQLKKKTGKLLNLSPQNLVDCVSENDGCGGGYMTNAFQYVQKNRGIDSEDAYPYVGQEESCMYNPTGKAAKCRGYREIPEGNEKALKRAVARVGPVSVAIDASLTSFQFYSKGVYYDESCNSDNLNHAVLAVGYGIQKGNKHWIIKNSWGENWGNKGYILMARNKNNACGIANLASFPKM
The test can be described thus: Inhibition of human cathepsin K […] activity assessed as normalized bradykinin equivalents ratio at 1 uM pre-incubated for 15 mins before bradykinin substrate addition by competitive enzyme immunoassay (reference value: <0.5%). Also noted: scale not given: the % may be the effect or the level left.

Test [2] has as its target T1, Cathepsin K (Homo sapiens). The test can be described thus: Inhibition of human cathepsin K […] activity assessed as normalized bradykinin equivalents ratio at 1 uM pre-incubated for 15 mins before kallidin substrate addition by competitive enzyme immunoassay (reference value: <0.5%). More on the design: scale not given: the % may be the effect or the level left.

Test [3] addresses T2, Trypsin (Homo sapiens) (UniProt P07477+P07478+P35030). Put plainly: Inhibition of trypsin (unknown origin) incubated for 30 mins using Abz-Thr-Pro-Arg-Ser-Ala-Leu-Gln-EDDnp substrate. The class given is protein assay.
The species named for a further test is Homo sapiens. Put plainly: Inhibition of chymotrypsin (unknown origin) incubated for 30 mins using Abz-Thr-Pro-Phe-Ser-Gly-Gln-EDDnp substrate.
Test [4] concerns the target T3, Neutrophil elastase (Homo sapiens) (UniProt P08246).
T3 sequence (whole entry): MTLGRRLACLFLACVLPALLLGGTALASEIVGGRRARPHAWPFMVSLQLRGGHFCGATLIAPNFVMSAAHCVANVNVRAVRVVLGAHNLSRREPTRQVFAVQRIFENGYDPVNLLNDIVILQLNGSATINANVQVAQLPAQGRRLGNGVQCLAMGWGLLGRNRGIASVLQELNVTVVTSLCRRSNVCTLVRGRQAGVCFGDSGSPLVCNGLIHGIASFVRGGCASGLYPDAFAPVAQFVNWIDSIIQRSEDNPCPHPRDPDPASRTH
The test can be described thus: Inhibition of human neutrophil elastase incubated for 30 mins using Abz-Ala-Pro-Glu-Glu-Ile-Met-Arg-Arg-Gln-(3-NO2-Tyr) substrate.

In test [5] the target is 72 kDa type IV collagenase (Homo sapiens) (UniProt P08253). Put plainly: Inhibition of human recombinant MMP-2 expressed in CHO cells incubated for 30 mins by Mca-Arg-Pro-Pro-Gly-Phe-Ser-Ala-Phe-Lys(Dnp) substrate. In kind it is cell-based.
Chain of 72 kDa type IV collagenase (Homo sapiens) (P08253 110-660 limits assumed): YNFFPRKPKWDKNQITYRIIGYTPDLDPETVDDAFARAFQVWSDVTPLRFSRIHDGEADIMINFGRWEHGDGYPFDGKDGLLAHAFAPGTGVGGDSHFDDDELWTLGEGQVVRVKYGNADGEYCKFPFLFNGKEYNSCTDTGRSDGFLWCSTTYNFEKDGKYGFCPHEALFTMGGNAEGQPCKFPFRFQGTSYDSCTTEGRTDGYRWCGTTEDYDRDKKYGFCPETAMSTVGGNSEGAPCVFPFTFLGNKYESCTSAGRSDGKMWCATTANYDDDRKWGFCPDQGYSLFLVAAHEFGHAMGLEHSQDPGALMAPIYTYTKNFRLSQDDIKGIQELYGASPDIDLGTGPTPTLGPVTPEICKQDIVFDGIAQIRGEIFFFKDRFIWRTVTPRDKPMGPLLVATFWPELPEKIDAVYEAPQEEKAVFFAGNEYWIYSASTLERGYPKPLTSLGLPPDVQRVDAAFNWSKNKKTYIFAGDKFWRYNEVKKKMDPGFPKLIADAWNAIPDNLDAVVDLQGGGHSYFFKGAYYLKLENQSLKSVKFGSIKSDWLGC
Test [6] concerns the target Cathepsin D (Homo sapiens) (UniProt P07339). Put plainly: Inhibition of human cathepsin D incubated for 30 mins using Mca-Gly-Lys-Pro-Ile-Leu-Phe-Phe-Arg-Leu-Lys(Dnp)-D-Arg-NH2 substrate.
For test [7], the target named is T4, Pro-cathepsin H (Homo sapiens) (UniProt P09668).
T4 sequence (whole entry): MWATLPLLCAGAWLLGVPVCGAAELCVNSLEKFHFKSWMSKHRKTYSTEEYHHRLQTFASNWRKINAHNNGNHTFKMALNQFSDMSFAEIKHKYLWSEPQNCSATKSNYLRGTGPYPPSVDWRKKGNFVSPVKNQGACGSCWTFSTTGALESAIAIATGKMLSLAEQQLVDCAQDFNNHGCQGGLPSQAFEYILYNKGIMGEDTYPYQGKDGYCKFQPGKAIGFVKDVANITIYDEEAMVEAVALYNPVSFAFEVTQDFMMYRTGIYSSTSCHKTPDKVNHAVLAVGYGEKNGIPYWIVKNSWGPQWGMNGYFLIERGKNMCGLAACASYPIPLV
Put plainly: Inhibition of human cathepsin H using fluorogenic AMC-derived peptide substrate assessed as reduction in residual activity preincubated for 30 mins followed by substrate addition.

The target of test [8] is Cathepsin B (Homo sapiens) (UniProt P07858). The test can be described thus: Inhibition of human cathepsin B.
In test [9] the target is T2, Trypsin (Homo sapiens). Put plainly: Substrate activity of trypsin (unknown origin) assessed as compound hydrolysis. The class given is protein assay. An outline of the steps:
(§1)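 Compound was incubated with each protease and the incubation mixtures were analysed by RP-HPLC for proteolytic degradation of the compound.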

The target of test [10] is Cathepsin B (Homo sapiens) (UniProt P07858). The test can be described thus: Substrate activity of human cathepsin B assessed as compound hydrolysis. An outline of the steps:
as §1

For test [11], the target named is T5, Cathepsin S (Homo sapiens, UniProt P25774). Put plainly: Reversible inhibition of human cathepsin S at 20 uM preincubated for 30 mins followed by Biot-(PEG)2-Ahx-LeuValGly-DMK addition measured after 1 hr by chemiluminescence assay.
Target sequence in this assay (P25774 115-331 limits assumed): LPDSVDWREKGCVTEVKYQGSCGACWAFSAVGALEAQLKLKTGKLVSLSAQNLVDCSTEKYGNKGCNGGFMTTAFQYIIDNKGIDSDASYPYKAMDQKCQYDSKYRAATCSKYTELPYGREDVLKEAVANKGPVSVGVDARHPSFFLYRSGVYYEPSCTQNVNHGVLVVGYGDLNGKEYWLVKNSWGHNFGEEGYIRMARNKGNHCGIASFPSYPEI
Test [12] addresses T5, Cathepsin S. The test can be described thus: Reversible inhibition of human cathepsin S at 20 uM in presence of excess Z-LR-AMC.
Target sequence in this assay (P25774 115-331 limits assumed): as above
For test [13], the target named is T1, Cathepsin K (Homo sapiens). Put plainly: Inhibition of human cathepsin K […] activity at 3 uM pre-incubated for 30 mins before bradykinin substrate addition by reverse-phase chromatography.
Test [14] concerns the target T1, Cathepsin K (Homo sapiens). Put plainly: Inhibition of human cathepsin K […] activity at 100 nM pre-incubated for 30 mins before bradykinin substrate addition by reverse-phase chromatography.
Test [15] concerns the target T1, Cathepsin K (Homo sapiens). Put plainly: Inhibition of human cathepsin K […] activity at 3 uM pre-incubated for 30 mins before Abz-Arg-Pro-Pro-Gly-Phe-Ser-Pro-Phe-Arg-(3-NO2-Tyr) substrate addition by reverse-phase chromatography.
Test [16] concerns the target T1, Cathepsin K (Homo sapiens). The test can be described thus: Inhibition of human cathepsin K […] activity at 100 nM pre-incubated for 30 mins before Abz-Arg-Pro-Pro-Gly-Phe-Ser-Pro-Phe-Arg-(3-NO2-Tyr) substrate addition by reverse-phase chromatography.
The target in test [17] is T1, Cathepsin K (Homo sapiens). The test can be described thus: Inhibition of human cathepsin K […] activity assessed as normalized bradykinin equivalents ratio at 5 uM pre-incubated for 15 mins before bradykinin substrate addition by competitive enzyme immunoassay (reference value: <0.5%). More on the design: scale not given: the % may be the effect or the level left.

The target of test [18] is T1, Cathepsin K (Homo sapiens). Put plainly: Inhibition of human cathepsin K […] activity assessed as normalized bradykinin equivalents ratio at 5 uM pre-incubated for 15 mins before kallidin substrate addition by competitive enzyme immunoassay (reference value: <0.5%). Also noted: scale not given: the % may be the effect or the level left.
The target of test [19] is T5, Cathepsin S. Put plainly: (§2) Reversible competitive inhibition of human cathepsin S using fluorogenic AMC-derived peptide substrate assessed as reduction in residual activity at pH 5.5 preincubated for 30 mins followed by substrate addition. An outline of the steps:
(§3)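 Ki values for cathepsin S determined at pH 5.5 and again at pH 7.4, a pH at which this enzyme stays stable and active, to compare the two conditions.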
Target sequence in this assay (P25774 whole entry): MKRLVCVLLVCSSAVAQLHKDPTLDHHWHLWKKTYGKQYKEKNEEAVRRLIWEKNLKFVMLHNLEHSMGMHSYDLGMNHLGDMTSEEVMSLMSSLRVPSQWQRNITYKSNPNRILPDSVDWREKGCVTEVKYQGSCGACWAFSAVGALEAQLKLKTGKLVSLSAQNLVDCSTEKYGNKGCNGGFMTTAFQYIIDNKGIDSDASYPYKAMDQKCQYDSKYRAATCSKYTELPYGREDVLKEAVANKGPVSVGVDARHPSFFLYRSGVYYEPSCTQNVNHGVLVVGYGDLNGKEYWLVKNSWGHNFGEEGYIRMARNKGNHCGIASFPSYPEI

For test [20], the target named is T5, Cathepsin S. Put plainly: Reversible competitive inhibition of human cathepsin S using fluorogenic AMC-derived peptide substrate assessed as reduction in residual activity at pH 7.4 preincubated for 30 mins followed by substrate addition. An outline of the steps: as §3
Target sequence in this assay (P25774 whole entry): as above
For the next test, the target named is T6, Cathepsin K (Homo sapiens, UniProt P43235).
T6 sequence (P43235 whole entry): T1 sequence (whole entry)
Put plainly: Reversible competitive inhibition of human cathepsin K using fluorogenic AMC-derived peptide substrate assessed as reduction in residual activity preincubated for 30 mins followed by substrate addition. An outline of the steps: (§4)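 Inhibition constants (Ki) determined at pH 5.5, with reversibility and competitive mode also assessed.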

For test [21], the target named is T7, Procathepsin L (Homo sapiens, UniProt P07711). The test can be described thus: Reversible competitive inhibition of human cathepsin L using fluorogenic AMC-derived peptide substrate assessed as reduction in residual activity preincubated for 30 mins followed by substrate addition. An outline of the steps: as §4
Target sequence in this assay (P07711 whole entry): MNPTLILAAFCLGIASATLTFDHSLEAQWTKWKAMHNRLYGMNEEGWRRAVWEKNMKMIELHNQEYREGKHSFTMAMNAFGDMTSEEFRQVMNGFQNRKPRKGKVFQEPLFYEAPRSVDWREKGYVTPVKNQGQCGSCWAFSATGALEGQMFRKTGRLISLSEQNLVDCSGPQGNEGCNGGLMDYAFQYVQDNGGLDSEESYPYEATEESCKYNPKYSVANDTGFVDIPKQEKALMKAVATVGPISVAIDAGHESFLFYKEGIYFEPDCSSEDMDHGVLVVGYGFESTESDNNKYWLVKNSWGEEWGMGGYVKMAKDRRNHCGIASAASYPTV
Another test addresses T8, Pro-cathepsin H (Homo sapiens, UniProt P09668).
T8 sequence (P09668 whole entry): T4 sequence (whole entry)
Put plainly: Reversible competitive inhibition of human cathepsin H using fluorogenic AMC-derived peptide substrate assessed as reduction in residual activity preincubated for 30 mins followed by substrate addition.

For test [22], the target named is T1, Cathepsin K (Homo sapiens). The test can be described thus: Inhibition of human cathepsin K using fluorogenic AMC-derived peptide substrate assessed as reduction in residual activity preincubated for 30 mins followed by substrate addition.
In test [23] the target is T7, Procathepsin L. Put plainly: Inhibition of human cathepsin L using fluorogenic AMC-derived peptide substrate assessed as reduction in residual activity preincubated for 30 mins followed by substrate addition.
Target sequence in this assay (P07711 114-333 limits assumed): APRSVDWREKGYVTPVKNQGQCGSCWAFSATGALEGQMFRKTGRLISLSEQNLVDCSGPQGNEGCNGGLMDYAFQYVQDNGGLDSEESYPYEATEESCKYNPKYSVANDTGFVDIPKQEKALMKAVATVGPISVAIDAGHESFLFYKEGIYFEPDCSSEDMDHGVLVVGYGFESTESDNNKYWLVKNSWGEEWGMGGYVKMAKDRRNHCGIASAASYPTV
In test [24] the target is T5, Cathepsin S. Put plainly: Inhibition of human cathepsin S at 300 uM preincubated for 30 mins followed by Biot-(PEG)2-Ahx-LeuValGly-DMK addition measured after 1 hr by chemiluminescence assay.
Target sequence in this assay (P25774 115-331 limits assumed): as the sequence (P25774 115-331 limits assumed) above
Test [25] addresses T5, Cathepsin S. The description is as §2. An outline of the steps: as §3
Target sequence in this assay (P25774 115-331 limits assumed): as above
The source holds these as a separate data set.

For test [26], the target named is T5, Cathepsin S. The test can be described thus: Reversible inhibition of human cathepsin S at 300 uM in presence of excess Z-LR-AMC.
Target sequence in this assay (P25774 115-331 limits assumed): as above
The target of test [27] is T5, Cathepsin S. Put plainly: Inhibition of human cathepsin S using fluorogenic AMC-derived peptide substrate assessed as reduction in residual activity preincubated for 30 mins followed by substrate addition.
Target sequence in this assay (P25774 115-331 limits assumed): as above

Active and inactive are the calls of the source. The rule behind the calls is not given here. Starred links: 1 amine or outer side, 2 acyl side, 3 side chain; linkers in the order of their positions; H or OH if unused. Non-standard residues stand in square brackets, D forms with d. Residues, ends and D or L forms follow the SMILES beside them. Tyr(3-NO2) = N[C@@H](Cc1ccc(O)c([N+](=O)[O-])c1)C(=O)O; X1 = O=C([C@H](Cc1ccccc1)n1cc(CN[*:1])nn1)[*:2]; 4Abz = Nc1ccc(C(=O)O)cc1 Bounds are passed on as bounds.

Chain of Cathepsin D (Homo sapiens) (P07339 65-162 limits assumed): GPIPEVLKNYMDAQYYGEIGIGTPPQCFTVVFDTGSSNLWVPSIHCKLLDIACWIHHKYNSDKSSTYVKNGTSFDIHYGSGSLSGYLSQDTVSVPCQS
Chain of Cathepsin D (Homo sapiens) (P07339 169-412 limits assumed): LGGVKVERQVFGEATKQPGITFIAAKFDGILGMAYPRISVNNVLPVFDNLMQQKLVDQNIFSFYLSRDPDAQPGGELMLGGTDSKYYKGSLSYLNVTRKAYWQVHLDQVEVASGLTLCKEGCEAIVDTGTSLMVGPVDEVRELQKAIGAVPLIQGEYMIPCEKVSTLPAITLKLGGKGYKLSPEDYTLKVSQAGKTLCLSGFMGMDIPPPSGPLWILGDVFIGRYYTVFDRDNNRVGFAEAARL

Take `CCCNC(=O)[C@H]1O[C@@H]1C(=O)N[C@H](C(=O)N1CCC[C@H]1C(=O)O)[C@@H](C)CC`: the Activity in test [1] and in test [2] was < 0.5% throughout.

In the case of `N=C(N)NCCC[C@H](NC(=O)[C@H](Cc1ccccc1)NC(=O)[C@@H]1CCCN1C(=O)[C@H](CO)NC(=O)[C@H](Cc1ccccc1)n1cc(CNC(=O)[C@@H]2CCCN2C(=O)[C@@H]2CCCN2C(=O)[C@H](CCCNC(=N)N)NC(=O)c2ccc(N)cc2)nn1)C(=O)N[C@@H](Cc1ccc(O)c([N+](=O)[O-])c1)C(N)=O` (H-[4Abz]RPP[X1]SPFR[Tyr(3-NO2)]-NH2), the inhibition entry (on Trypsin (Homo sapiens) [3]; in the test listed under Homo sapiens; in test [4]; in test [5]; in test [6]; in test [7]) was “inactive” throughout. Moreover, the inhibition result (in test [8]; at Cathepsin S [12]) was “inactive” each time. The result (on Trypsin (Homo sapiens) [9]; in test [10]) was Active. Moreover, the inhibition result (at Cathepsin S [11]; in test [13]; in test [14]; in test [15]; in test [16]) was “Active” in each case. For the same compound, the Activity in test [17] and in test [18] was 100% each time. In addition, the Ki entry at Cathepsin S [19] is “Not Active”; at Cathepsin S [20], “Not Active”; on Cathepsin K, 0.8 µM; at Procathepsin L [21], 22 µM; at Pro-cathepsin H, “Not Active”.

Turning to `CSCC[C@H](NC(=O)[C@@H]1CCCN1C(=O)[C@H](Cc1c[nH]cn1)NC(=O)[C@H](Cc1c[nH]c2ccccc12)NC(=O)[C@H](CCCNC(=N)N)NC(=O)CNC(C)=O)C(=O)NCc1cn([C@@H](C)C(=O)N2CCC[C@H]2C(=O)N[C@@H](Cc2c[nH]c3ccccc23)C(=O)N[C@@H](CCC(=O)O)C(=O)N[C@H](C)C(=O)N[C@H](CCCNC(=N)N)C(N)=O)nn1`, the inhibition entry (at Trypsin (Homo sapiens) [3]; in the test listed under Homo sapiens; in test [4]; in [5]; in test [6]; in test [7]) was “inactive” in each case. For the same compound, the inhibition entry (in test [8]; at Cathepsin S [26]) was “inactive” each time. Moreover, the inhibition entry (in test [22]; on Procathepsin L [23]; at Cathepsin S [24]; at Cathepsin S [25]; at Cathepsin S [27]) was “Active” each time. The inhibition constant (Ki) at Cathepsin S [19] (read-out: Ki) was 15 µM; at Cathepsin S [20] (read-out: Ki) it was 42 µM; at Cathepsin K, 10 µM; at Procathepsin L [21], 30 µM; on Pro-cathepsin H, “Not Active”.

What is called Ki is a measure of affinity in units of concentration, obtained from inhibition or displacement.

(Values after ChEMBL document CHEMBL4251609, “Substrate-derived triazolo- and azapeptides as inhibitors of cathepsins K and S” (Eur J Med Chem, 2018).)
